Laboratory results taken from ChEMBL document CHEMBL3232791, “Synthesis and antibacterial evaluation of amino acid-antibiotic conjugates” (2014).

What was measured:
Format in all cases: functional
Bacillus subtilis [1] = assay: Antibacterial activity against Bacillus subtilis 168 assessed as growth inhibition at 20 ug/ml after 16 hrs by spectrophotometric analysis; conditions: subsp. subtilis str. 168, 16 h, read-out: GI
In short: (§1)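 Growth inhibition read as OD600 on 300 µL culture samples, with untreated control cultures taken as maximum growth. Percent inhibition = (OD600 control − OD600 treated) × 100 / OD600 control. Parent antibiotics and their conjugates were run in parallel at three concentrations per compound, in biological duplicate.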

Escherichia coli [2] = assay: Antibacterial activity against Escherichia coli DH5alpha assessed as growth inhibition at 2.5 ug/ml after 16 hrs by spectrophotometric method; conditions: DH5[alpha], read-out: GI; in short: as §1
Escherichia coli [3] = assay: Antibacterial activity against Escherichia coli DH5alpha assessed as growth inhibition at 10 ug/ml after 16 hrs by spectrophotometric method; conditions: DH5[alpha], read-out: GI; in short: as §1
Escherichia coli [4] = assay: Antibacterial activity against Escherichia coli DH5alpha assessed as growth inhibition at 5 ug/ml after 16 hrs by spectrophotometric method; conditions: DH5[alpha], read-out: GI; in short: as §1
Bacillus subtilis [5] = assay: Antibacterial activity against Bacillus subtilis 168 assessed as growth inhibition at 40 ug/ml after 16 hrs by spectrophotometric analysis; conditions: subsp. subtilis str. 168, 16 h, read-out: GI; in short: as §1
Bacillus subtilis [6] = assay: Antibacterial activity against Bacillus subtilis 168 assessed as growth inhibition at 10 ug/ml after 16 hrs by spectrophotometric analysis; conditions: subsp. subtilis str. 168, 16 h, read-out: GI; in short: as §1
Staphylococcus aureus [7] = assay: Antibacterial activity against Staphylococcus aureus RN4220 assessed as growth inhibition at 50 ug/ml after 16 hrs by spectrophotometric analysis; conditions: RN4220, 16 h, read-out: GI; in short: as §1
Staphylococcus aureus [8] = assay: Antibacterial activity against Staphylococcus aureus RN4220 assessed as growth inhibition at 200 ug/ml after 16 hrs by spectrophotometric analysis; conditions: RN4220, 16 h, read-out: GI; in short: as §1
Staphylococcus aureus [9] = assay: Antibacterial activity against Staphylococcus aureus RN4220 assessed as growth inhibition at 100 ug/ml after 16 hrs by spectrophotometric analysis; conditions: RN4220, 16 h, read-out: GI; in short: as §1
Staphylococcus aureus [10] = assay: Antibacterial activity against Staphylococcus aureus RN4220 assessed as growth inhibition at 30 ug/ml after 16 hrs by spectrophotometric analysis; conditions: RN4220, 16 h, read-out: GI; in short: as §1
Escherichia coli [11] = assay: Antibacterial activity against Escherichia coli DH5alpha assessed as growth inhibition at 0.75 ug/ml after 16 hrs by spectrophotometric method; conditions: DH5[alpha], read-out: GI; in short: as §1
Escherichia coli [12] = assay: Antibacterial activity against Escherichia coli DH5alpha assessed as growth inhibition at 3 ug/ml after 16 hrs by spectrophotometric method; conditions: DH5[alpha], read-out: GI; in short: as §1
Pseudomonas aeruginosa [13] = assay: Antibacterial activity against Pseudomonas aeruginosa PAO1 assessed as growth inhibition at 40 ug/ml after 16 hrs by spectrophotometric analysis; conditions: PAO1, 16 h, read-out: GI; in short: as §1
Pseudomonas aeruginosa [14] = assay: Antibacterial activity against Pseudomonas aeruginosa PAO1 assessed as growth inhibition at 20 ug/ml after 16 hrs by spectrophotometric analysis; conditions: PAO1, 16 h, read-out: GI; in short: as §1
Escherichia coli [15] = assay: Antibacterial activity against Escherichia coli DH5alpha assessed as growth inhibition at 1.5 ug/ml after 16 hrs by spectrophotometric method; conditions: DH5[alpha], read-out: GI; in short: as §1
Bacillus subtilis [16] = assay: Antibacterial activity against Bacillus subtilis 168 assessed as growth inhibition at 5 ug/ml after 16 hrs by spectrophotometric analysis; conditions: subsp. subtilis str. 168, 16 h, read-out: GI; in short: as §1
Staphylococcus aureus [17] = assay: Antibacterial activity against Staphylococcus aureus RN4220 assessed as growth inhibition at 60 ug/ml after 16 hrs by spectrophotometric analysis; conditions: RN4220, 16 h, read-out: GI; in short: as §1
Pseudomonas aeruginosa [18] = assay: Antibacterial activity against Pseudomonas aeruginosa PAO1 assessed as growth inhibition at 10 ug/ml after 16 hrs by spectrophotometric analysis; conditions: PAO1, 16 h, read-out: GI; in short: as §1
Staphylococcus aureus [19] = assay: Antibacterial activity against Staphylococcus aureus RN4220 assessed as growth inhibition at 15 ug/ml after 16 hrs by spectrophotometric analysis; conditions: RN4220, 16 h, read-out: GI; in short: as §1

| Compound | inhibition of growth at 20 µg/mL (Bacillus subtilis [1]) | inhibition of growth at 2.5 µg/mL (Escherichia coli [2]) | inhibition of growth at 10 µg/mL (Escherichia coli [3]) | inhibition of growth at 5 µg/mL (Escherichia coli [4]) | inhibition of growth at 40 µg/mL (Bacillus subtilis [5]) | inhibition of growth at 10 µg/mL (Bacillus subtilis [6]) | inhibition of growth at 50 µg/mL (Staphylococcus aureus [7]) | inhibition of growth at 200 µg/mL (Staphylococcus aureus [8]) | inhibition of growth at 100 µg/mL (Staphylococcus aureus [9]) | inhibition of growth at 30 µg/mL (Staphylococcus aureus [10]) | inhibition of growth at 0.75 µg/mL (Escherichia coli [11]) | inhibition of growth at 3 µg/mL (Escherichia coli [12]) | inhibition of growth at 40 µg/mL (Pseudomonas aeruginosa [13]) | inhibition of growth at 20 µg/mL (Pseudomonas aeruginosa [14]) | inhibition of growth at 1.5 µg/mL (Escherichia coli [15]) | inhibition of growth at 5 µg/mL (Bacillus subtilis [16]) | inhibition of growth at 60 µg/mL (Staphylococcus aureus [17]) | inhibition of growth at 10 µg/mL (Pseudomonas aeruginosa [18]) | inhibition of growth at 15 µg/mL (Staphylococcus aureus [19]) |
| --- | --- | --- | --- | --- | --- | --- | --- | --- | --- | --- | --- | --- | --- | --- | --- | --- | --- | --- | --- |
| CCn1cc(C(=O)O)c(=O)c2cnc(N3CCN(C(=O)CNC(=O)OCc4ccccc4)CC3)nc21 | -7.68% | -13.4% | -8.93% | -11.1% | 91.7% | 88.2% | 32.9% | 57.4% | 52.2% |  |  |  |  |  |  |  |  |  |  |
| CCn1cc(C(=O)O)c(=O)c2cnc(N3CCN(C(=O)[C@H](C)NC(=O)OCc4ccccc4)CC3)nc21 | 5.34% | -12% | 1.75% | -12.1% | 60.1% | 90.3% | 38% | 63% | 55.4% |  |  |  |  |  |  |  |  |  |  |
| CCn1cc(C(=O)O)c(=O)c2cnc(N3CCN(C(=O)[C@@H](NC(=O)OCc4ccccc4)C(C)C)CC3)nc21 | 17% | -9.71% | 27.2% | -6.67% | 78.2% | 4.69% | 45.7% | 70.6% | 60% |  |  |  |  |  |  |  |  |  |  |
| CCn1cc(C(=O)O)c(=O)c2cnc(N3CCN(C(=O)[C@H](Cc4ccccc4)NC(=O)OCc4ccccc4)CC3)nc21 | 13.8% | -11.5% | 9.45% | -6.38% | 77% | 6.09% | 49.6% | 72.9% | 60.1% |  |  |  |  |  |  |  |  |  |  |
| CCn1cc(C(=O)O)c(=O)c2cnc(N3CCN(C(=O)[C@H](CCCCNC(=O)OCc4ccccc4)NC(=O)OCc4ccccc4)CC3)nc21 | -4.87% | -13.2% | -6.9% | -9.63% | 89.9% | -7.86% | -20.2% | 52.4% | 28.2% |  |  |  |  |  |  |  |  |  |  |
| CCn1cc(C(=O)O)c(=O)c2cc(F)c(N3CCN(C(=O)CNC(=O)OCc4ccccc4)CC3)cc21 | 89.5% |  |  |  |  | 90.2% |  |  |  | 85.7% | 5.96% | 20.8% | 81.5% | 10.6% | 9.75% | 91.6% | 88.5% | -16.2% | 83.6% |
| CCn1cc(C(=O)O)c(=O)c2cc(F)c(N3CCN(C(=O)[C@H](C)NC(=O)OCc4ccccc4)CC3)cc21 | 90.5% |  |  |  |  | 91.4% |  |  |  | 81.8% | 0.21% | 3.52% | 20.5% | -14.2% | -0.24% | 92.2% | 91% | -26.8% | 74.1% |
| CCn1cc(C(=O)O)c(=O)c2cc(F)c(N3CCN(C(=O)C(C)NC(=O)OCc4ccccc4)CC3)cc21 (stereo not drawn) | 90.3% |  |  |  |  | 91.4% |  |  |  | 77.9% | -4.73% | 0.77% | 25.8% | -19.8% | 1.25% | 92.3% | 86.1% | -25.7% | 51.5% |
| CCn1cc(C(=O)O)c(=O)c2cc(F)c(N3CCN(C(=O)[C@H](Cc4ccccc4)NC(=O)OCc4ccccc4)CC3)cc21 | 90.1% |  |  |  |  | 61.1% |  |  |  | 89.6% | -0.95% | 0.54% | 5.69% | -18.6% | 3.79% | 49.1% | 92.7% | -28% | 12% |
